Data reported in ChEMBL document CHEMBL2029233, “Des-acyl ghrelin fragments and analogues promote survival of pancreatic β-cells and human pancreatic islets and prevent diabetes in streptozotocin-treated rats” (2012).
Activity calls are given as the source filed them. No cut-off for these calls is given here. Peptide text beside a SMILES is read from it.

Legend:
HIT-T15 [1] = experiment: Cytoprotective activity in hamster HIT-T15 cells assessed as inhibition of serum starvation-induced cell death at 1 to 100 nM after 24 hrs by MTT assay relative to control; format: functional, cell-based; conditions: Mesocricetus auratus
Method in brief: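 Viability by MTT in HIT-T15 cells seeded at 5×10^3/well, serum-starved 24 h, then 24 h more in serum-free medium with peptide (1–100 nM). MTT 1 mg/mL ~1 h, DMSO solubilization, absorbance 570 nm. Expressed as percent of serum-free control. Mean ± SE, ≥3 experiments in quadruplicate.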

HIT-T15 [2] = experiment: Cytoprotective activity in hamster HIT-T15 cells assessed as inhibition of IFN-gamma/TNFalpha/IL1beta-induced cell death at 1 to 100 nM after 24 hrs by MTT assay relative to control; format: functional, cell-based; conditions: Mesocricetus auratus
Method in brief: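 HIT-T15 cells (5×10^3/well) serum-starved 24 h, then 24 h serum-free with IFN-γ 100 ng/mL, TNF-α 200 ng/mL, IL-1β 10 ng/mL plus peptide (1–100 nM). MTT 1 mg/mL ~1 h, formazan dissolved in DMSO, A570. Reported as percent of cytokine control. Mean ± SE of ≥3 experiments in quadruplicate.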

Compound | Activity (HIT-T15 [1]) | Activity (HIT-T15 [2])
CC(C)[C@@H](NC(=O)[C@@H](CCCNC(=N)N)NC(=O)[C@@H](CCC(N)=O)NC(=O)[C@@H](Cc1cnc[nH]1)NC(=O)[C@@H](CCC(=O)O)NC(=O)[C@H]1CCCN1C(=O)[C@H](N)CO)C(=O)N[C@H](CCC(N)=O)C(N)=O | inactive | inactive
CC(C)[C@@H](NC(=O)[C@H](CCCNC(=N)N)NC(=O)[C@H](CCC(N)=O)NC(=O)[C@H](Cc1cnc[nH]1)NC(=O)[C@H](CCC(=O)O)NC(=O)[C@@H]1CCCN1C(=O)[C@@H](N)CO)C(=O)N[C@@H](CCC(N)=O)C(N)=O | inactive | inactive
CC(C)[C@@H](NC(=O)[C@H](N)CCC(N)=O)C(=O)N[C@H](CCCNC(=N)N)C(=O)N[C@H](CCC(N)=O)C(=O)N[C@H](Cc1cnc[nH]1)C(=O)N[C@H](CCC(=O)O)C(=O)N1CCC[C@@H]1C(=O)N[C@H](CO)C(N)=O | inactive | inactive
CC(C)[C@H](NC(=O)[C@@H](CCCNC(=N)N)NC(=O)[C@H](CCC(N)=O)NC(=O)[C@H](Cc1cnc[nH]1)NC(=O)[C@H](CCC(=O)O)NC(=O)[C@@H]1CCCN1C(=O)[C@@H](N)CO)C(=O)N[C@@H](CCC(N)=O)C(N)=O | inactive | inactive
CC(C)[C@H](NC(=O)[C@H](CCCNC(=N)N)NC(=O)[C@@H](CCC(N)=O)NC(=O)[C@H](Cc1cnc[nH]1)NC(=O)[C@H](CCC(=O)O)NC(=O)[C@@H]1CCCN1C(=O)[C@@H](N)CO)C(=O)N[C@@H](CCC(N)=O)C(N)=O | inactive | inactive
CC(C)[C@H](NC(=O)[C@H](CCCNC(=N)N)NC(=O)[C@H](CCC(N)=O)NC(=O)[C@@H](Cc1cnc[nH]1)NC(=O)[C@H](CCC(=O)O)NC(=O)[C@@H]1CCCN1C(=O)[C@@H](N)CO)C(=O)N[C@@H](CCC(N)=O)C(N)=O | inactive | inactive
CC(C)[C@H](NC(=O)[C@H](CCCNC(=N)N)NC(=O)[C@H](CCC(N)=O)NC(=O)[C@H](Cc1cnc[nH]1)NC(=O)[C@@H](CCC(=O)O)NC(=O)[C@@H]1CCCN1C(=O)[C@@H](N)CO)C(=O)N[C@@H](CCC(N)=O)C(N)=O | inactive | inactive
CC(C)[C@H](NC(=O)[C@H](CCCNC(=N)N)NC(=O)[C@H](CCC(N)=O)NC(=O)[C@H](Cc1cnc[nH]1)NC(=O)[C@H](CCC(=O)O)NC(=O)[C@@H]1CCCN1C(=O)[C@@H](N)CO)C(=O)N[C@H](CCC(N)=O)C(N)=O | inactive | inactive
CC(C)[C@H](NC(=O)[C@H](CCCNC(=N)N)NC(=O)[C@H](CCC(N)=O)NC(=O)[C@H](Cc1cnc[nH]1)NC(=O)[C@H](CCC(=O)O)NC(=O)[C@@H]1CCCN1C(=O)[C@H](N)CO)C(=O)N[C@@H](CCC(N)=O)C(N)=O | inactive | inactive
CC(C)[C@H](NC(=O)[C@H](CCCNC(=N)N)NC(=O)[C@H](CCC(N)=O)NC(=O)[C@H](Cc1cnc[nH]1)NC(=O)[C@H](CCC(=O)O)NC(=O)[C@H]1CCCN1C(=O)[C@@H](N)CO)C(=O)N[C@@H](CCC(N)=O)C(N)=O | inactive | inactive
N=C(N)NCCC[C@H](NC(=O)[C@H](CCC(N)=O)NC(=O)[C@H](Cc1cnc[nH]1)NC(=O)[C@@H](N)CCC(=O)O)C(N)=O (H-EHQR-NH2) |  | inactive
N=C(N)NCCC[C@H](NC(=O)[C@H](CCC(N)=O)NC(=O)[C@@H](N)Cc1cnc[nH]1)C(N)=O (H-His-Gln-Arg-NH2) |  | inactive
H-APEHQRVQ-NH2 | Active | Active
H-SAEHQRVQ-NH2 | Active | Active
H-SPAHQRVQ-NH2 | Active | Active
H-SPEAQRVQ-NH2 | Active | Active
H-SPEHARVQ-NH2 | inactive | inactive
H-SPEHQAVQ-NH2 | inactive | inactive
H-SPEHQRAQ-NH2 | Active | Active
